Results as given in ChEMBL document CHEMBL2407075, “Sulphonamido-quinoxalines: search for anticancer agent” (Eur J Med Chem, 2013).

Key:
[1] = Oral bioavailability in human; type: ADME, organism-based; conditions: in silico prediction
MDA-MB-468 = assay: Growth inhibition of human MDA-MB-468 cells at 10 uM after 48 hrs by sulforhodamine B assay; type: functional; conditions: MDA-MB-468, 48 h, read-out: GI
Summary of the method: (§1)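 Single-dose screen at 10 µM across the NCI 60 panel. Cells in RPMI 1640 with 5% FBS and 2 mM L-glutamine, plated at 5000–40,000/well and preincubated 24 h at 37 °C, 5% CO2. Drug in DMSO, 48 h exposure. Fixed with TCA, stained with SRB, A515 read. Percent growth is taken relative to untreated control, and inhibition is 100 minus growth.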

BT-549 = assay: Growth inhibition of human BT549 cells at 10 uM after 48 hrs by sulforhodamine B assay; type: functional; conditions: BT-549, 48 h, read-out: GI
Summary of the method: (§2)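 Single-dose NCI-60 prescreen at 10 µM for 48 h at 37 °C and 5% CO2, using cells grown in RPMI 1640 with 5% FBS and 2 mM glutamine. Protein was measured by SRB after TCA fixation: 10% final for adherent lines, 16% for suspension lines. Absorbance was read at 515 nm. Percent growth inhibition was obtained by subtracting percent growth from 100.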

MDA-MB-231 = assay: Growth inhibition of human MDA-MB-231 cells at 10 uM after 48 hrs by sulforhodamine B assay; type: functional; conditions: MDA-MB-231, 48 h, read-out: GI; summary of the method: as §1
[2] = Growth inhibition of human Hs 578T cells at 10 uM after 48 hrs by sulforhodamine B assay; type: functional; conditions: read-out: GI
Summary of the method: (§3)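 NCI-60 one-dose primary screen at a single 10 µM concentration. Cells in RPMI 1640 with 5% FBS, preincubated 24 h at 37 °C, 5% CO2. Drug exposure 48 h, then TCA fixation, SRB staining and absorbance at 515 nm. Percent growth calculated against time-zero and untreated control wells, then converted to percent growth inhibition.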

DU-145 = assay: Growth inhibition of human DU145 cells at 10 uM after 48 hrs by sulforhodamine B assay; type: functional; conditions: DU-145, 48 h, read-out: GI; summary of the method: as §2
TK-10 = assay: Growth inhibition of human TK10 cells at 10 uM after 48 hrs by sulforhodamine B assay; type: functional; conditions: TK-10, 48 h, read-out: GI; summary of the method: as §1
RXF 393 = assay: Growth inhibition of human RXF393 cells at 10 uM after 48 hrs by sulforhodamine B assay; type: functional; conditions: RXF 393, 48 h, read-out: GI; summary of the method: as §1
SK-OV-3 = assay: Growth inhibition of human SKOV3 cells at 10 uM after 48 hrs by sulforhodamine B assay; type: functional; conditions: SK-OV-3, 48 h, read-out: GI; summary of the method: as §1
786-0 = assay: Growth inhibition of human 786-0 cells at 10 uM after 48 hrs by sulforhodamine B assay; type: functional; conditions: 786-0, 48 h, read-out: GI; summary of the method: as §2
OVCAR-8 = assay: Growth inhibition of human OVCAR8 cells at 10 uM after 48 hrs by sulforhodamine B assay; type: functional; conditions: OVCAR-8, 48 h, read-out: GI; summary of the method: as §1
OVCAR-4 = assay: Growth inhibition of human OVCAR4 cells at 10 uM after 48 hrs by sulforhodamine B assay; type: functional; conditions: OVCAR-4, 48 h, read-out: GI; summary of the method: as §1
IGROV-1 = assay: Growth inhibition of human IGROV1 cells at 10 uM after 48 hrs by sulforhodamine B assay; type: functional; conditions: IGROV-1, 48 h, read-out: GI; summary of the method: as §1
UACC-257 = assay: Growth inhibition of human UACC257 cells at 10 uM after 48 hrs by sulforhodamine B assay; type: functional; conditions: UACC-257, 48 h, read-out: GI; summary of the method: as §1
SK-MEL-28 = assay: Growth inhibition of human SK-MEL-28 cells at 10 uM after 48 hrs by sulforhodamine B assay; type: functional; conditions: SK-MEL-28, 48 h, read-out: GI; summary of the method: as §1
MDA-MB-435 = assay: Growth inhibition of human MDA-MB-435 cells at 10 uM after 48 hrs by sulforhodamine B assay; type: functional; conditions: MDA-MB-435, 48 h, read-out: GI; summary of the method: as §1
M14 = assay: Growth inhibition of human M14 cells at 10 uM after 48 hrs by sulforhodamine B assay; type: functional; conditions: M14, 48 h, read-out: GI; summary of the method: as §1
U-251 = assay: Growth inhibition of human U251 cells at 10 uM after 48 hrs by sulforhodamine B assay; type: functional; conditions: U-251, 48 h, read-out: GI; summary of the method: as §1
SNB-19 = assay: Growth inhibition of human SNB19 cells at 10 uM after 48 hrs by sulforhodamine B assay; type: functional; conditions: SNB-19, 48 h, read-out: GI; summary of the method: as §1
SNB-75 = assay: Growth inhibition of human SNB75 cells at 10 uM after 48 hrs by sulforhodamine B assay; type: functional; conditions: SNB-75, 48 h, read-out: GI; summary of the method: as §1
SF-295 = assay: Growth inhibition of human SF295 cells at 10 uM after 48 hrs by sulforhodamine B assay; type: functional; conditions: SF-295, 48 h, read-out: GI; summary of the method: as §1
SW-620 = assay: Growth inhibition of human SW620 cells at 10 uM after 48 hrs by sulforhodamine B assay; type: functional; conditions: SW-620, 48 h, read-out: GI; summary of the method: as §1
HCT-116 = assay: Growth inhibition of human HCT116 cells at 10 uM after 48 hrs by sulforhodamine B assay; type: functional; conditions: HCT-116, 48 h, read-out: GI; summary of the method: as §3
NCI-H522 = assay: Growth inhibition of human NCI-H522 cells at 10 uM after 48 hrs by sulforhodamine B assay; type: functional; conditions: NCI-H522, 48 h, read-out: GI; summary of the method: as §1
COLO 205 = assay: Growth inhibition of human COLO205 cells at 10 uM after 48 hrs by sulforhodamine B assay; type: functional; conditions: COLO 205, 48 h, read-out: GI; summary of the method: as §2
NCI-H322M = assay: Growth inhibition of human NCI-H322M cells at 10 uM after 48 hrs by sulforhodamine B assay; type: functional; conditions: read-out: GI; summary of the method: as §1
HOP-62 = assay: Growth inhibition of human HOP62 cells at 10 uM after 48 hrs by sulforhodamine B assay; type: functional; conditions: HOP-62, 48 h, read-out: GI; summary of the method: as §3
NCI-H226 = assay: Growth inhibition of human NCI-H226 cells at 10 uM after 48 hrs by sulforhodamine B assay; type: functional; conditions: NCI-H226, 48 h, read-out: GI; summary of the method: as §1
A549 = assay: Growth inhibition of human A549/ATCC cells at 10 uM after 48 hrs by sulforhodamine B assay; type: functional; conditions: A549, 48 h, read-out: GI; summary of the method: as §2
[3] = Growth inhibition of human EKVX cells at 10 uM after 48 hrs by sulforhodamine B assay; type: functional; conditions: read-out: GI; summary of the method: as §3
MOLT-4 = assay: Growth inhibition of human MOLT4 cells at 10 uM after 48 hrs by sulforhodamine B assay; type: functional; conditions: MOLT-4, 48 h, read-out: GI; summary of the method: as §1
HL-60(TB) = assay: Growth inhibition of human HL-60(TB) cells at 10 uM after 48 hrs by sulforhodamine B assay; type: functional; conditions: HL-60, 48 h, read-out: GI
Summary of the method: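 Single-dose NCI-60 primary screen at 10 µM, 48 h exposure, SRB read-out. Growth percentage of treated versus untreated cells was recorded and given as percent inhibition by subtraction.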

K562 = assay: Growth inhibition of human K562 cells at 10 uM after 48 hrs by sulforhodamine B assay; type: functional; conditions: K562, 48 h, read-out: GI; summary of the method: as §1

Structure (SMILES)	bioavailability [1] [%]	inhibition of growth at 10 µM (MDA-MB-468) [%]	inhibition of growth at 10 µM (BT-549) [%]	inhibition of growth at 10 µM (MDA-MB-231) [%]	inhibition of growth at 10 µM [2] [%]	inhibition of growth at 10 µM (DU-145) [%]	inhibition of growth at 10 µM (TK-10) [%]	inhibition of growth at 10 µM (RXF 393) [%]	inhibition of growth at 10 µM (SK-OV-3) [%]	inhibition of growth at 10 µM (786-0) [%]	inhibition of growth at 10 µM (OVCAR-8) [%]	inhibition of growth at 10 µM (OVCAR-4) [%]	inhibition of growth at 10 µM (IGROV-1) [%]	inhibition of growth at 10 µM (UACC-257) [%]	inhibition of growth at 10 µM (SK-MEL-28) [%]	inhibition of growth at 10 µM (MDA-MB-435) [%]	inhibition of growth at 10 µM (M14) [%]	inhibition of growth at 10 µM (SNB-19) [%]	inhibition of growth at 10 µM (SNB-75) [%]	inhibition of growth at 10 µM (SF-295) [%]	other results
O=S(=O)(Nc1ccc(Cl)cc1)c1ccc2nc(-c3ccccc3)c(-c3ccccc3)nc2c1	100	76.8	77.8	54.3	37.5	24.4	2.84	98.8	18.5	66.9	34.8	30.3	20.8	17.9	14.6	35.6	31	31.9	45.1	40.7	inhibition of growth at 10 µM (U-251): 39.5%; inhibition of growth at 10 µM (SW-620): 30.3%; inhibition of growth at 10 µM (HCT-116): 59.6%; inhibition of growth at 10 µM (NCI-H522): 50.8%; inhibition of growth at 10 µM (COLO 205): 26.6%; inhibition of growth at 10 µM (NCI-H322M): 32.8%; inhibition of growth at 10 µM (HOP-62): 12.8%; inhibition of growth at 10 µM (NCI-H226): -2.45%; inhibition of growth at 10 µM (A549): 41.9%; inhibition of growth at 10 µM [3]: 57.8%; inhibition of growth at 10 µM (MOLT-4): 60.8%; inhibition of growth at 10 µM (HL-60(TB)): 66.7%; inhibition of growth at 10 µM (K562): 55.6%
NC(=S)NNS(=O)(=O)c1ccc2nc(-c3ccccc3)c(-c3ccccc3)nc2c1	81.4	30.8	1.83	17.6	6.63	2.73	2.74	29.2	5.98	2.34	5.83	16.5	8.83	8.83	6.93	11.1	4.23	14.8	25.6	8.92	inhibition of growth at 10 µM (U-251): 26.8%; inhibition of growth at 10 µM (SW-620): 3.72%; inhibition of growth at 10 µM (HCT-116): 17.8%; inhibition of growth at 10 µM (NCI-H522): 13.7%; inhibition of growth at 10 µM (COLO 205): 4.83%; inhibition of growth at 10 µM (NCI-H322M): 2.92%; inhibition of growth at 10 µM (HOP-62): 38.7%; inhibition of growth at 10 µM (NCI-H226): 52.9%; inhibition of growth at 10 µM (A549): 34.7%; inhibition of growth at 10 µM [3]: 23.7%; inhibition of growth at 10 µM (MOLT-4): 28.1%; inhibition of growth at 10 µM (HL-60(TB)): 40.6%; inhibition of growth at 10 µM (K562): 34.8%
COc1ccccc1NS(=O)(=O)c1ccc2nc(-c3ccccc3)c(-c3ccccc3)nc2c1	100	56.8	55.1	48.3	33.2	18.9	1.26	70.7	18.6	41.5	24.1	30	11.8	18.9	12.7	22.5	26	41.9	31.9	15.9	inhibition of growth at 10 µM (SW-620): 21.5%; inhibition of growth at 10 µM (HCT-116): 55.7%; inhibition of growth at 10 µM (NCI-H522): 28.8%; inhibition of growth at 10 µM (COLO 205): 28.9%; inhibition of growth at 10 µM (NCI-H322M): 23.2%; inhibition of growth at 10 µM (HOP-62): 2.12%; inhibition of growth at 10 µM (NCI-H226): 69.9%; inhibition of growth at 10 µM (A549): 36.5%; inhibition of growth at 10 µM [3]: 48.8%; inhibition of growth at 10 µM (MOLT-4): 56.9%; inhibition of growth at 10 µM (HL-60(TB)): 60.7%; inhibition of growth at 10 µM (K562): 45.5%
